Reference: ChEMBL document CHEMBL1240347, “MK-7009, a potent and selective inhibitor of hepatitis C virus NS3/4A protease” (Antimicrob Agents Chemother, 2010)

What was measured:
[1] = target: Chymotrypsin-like elastase family member 1 (Homo sapiens, UniProt Q9UNI1); experiment: Inhibition of human Pancreatic elastase 1
Hepatitis C virus [2] = experiment: Antiviral activity against Hepatitis C virus genotype 1b infected in […] cell by cell-based HCV replicon assay in presence of 10% fetal bovine serum; type: functional, organism-based, Hepacivirus hominis
Procedure, shortened: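 Stable genotype 1b (con1) replicon cell line HB1, assayed in medium with 10% fetal bovine serum.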

Hepatitis C virus [3] = experiment: Inhibition of Hepatitis C virus genotype 1b NS3/4A protease activity; design: species or system Hepatitis C virus subtype 1b
Procedure, shortened: (§1)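 Recombinant NS3/4A protease was expressed in and purified from E. coli. Inhibition was measured by a time-resolved, internally quenched fluorescence assay at low enzyme concentration. Kis were reported.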

[4] = Inhibition of Hepatitis C virus genotype 2a NS3/4A protease activity; design: species or system Hepatitis C virus subtype 2a; procedure, shortened: as §1
Cathepsin K = target: T1, Cathepsin K (Homo sapiens, UniProt P43235); experiment: Inhibition of human Cathepsin K
T1 sequence (P43235 whole entry): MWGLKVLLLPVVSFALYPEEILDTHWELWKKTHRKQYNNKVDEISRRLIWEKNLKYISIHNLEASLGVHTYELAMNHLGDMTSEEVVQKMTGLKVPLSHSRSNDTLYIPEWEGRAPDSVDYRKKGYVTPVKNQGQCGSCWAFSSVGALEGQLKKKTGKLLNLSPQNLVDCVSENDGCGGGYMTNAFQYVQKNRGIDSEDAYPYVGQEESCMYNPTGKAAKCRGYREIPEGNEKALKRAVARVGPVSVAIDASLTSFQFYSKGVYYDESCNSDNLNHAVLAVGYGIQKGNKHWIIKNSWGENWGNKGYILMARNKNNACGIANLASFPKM

Cathepsin S = Cathepsin S (Homo sapiens, UniProt P25774); experiment: Inhibition of human Cathepsin S
Cathepsin S, sequence (P25774 whole entry): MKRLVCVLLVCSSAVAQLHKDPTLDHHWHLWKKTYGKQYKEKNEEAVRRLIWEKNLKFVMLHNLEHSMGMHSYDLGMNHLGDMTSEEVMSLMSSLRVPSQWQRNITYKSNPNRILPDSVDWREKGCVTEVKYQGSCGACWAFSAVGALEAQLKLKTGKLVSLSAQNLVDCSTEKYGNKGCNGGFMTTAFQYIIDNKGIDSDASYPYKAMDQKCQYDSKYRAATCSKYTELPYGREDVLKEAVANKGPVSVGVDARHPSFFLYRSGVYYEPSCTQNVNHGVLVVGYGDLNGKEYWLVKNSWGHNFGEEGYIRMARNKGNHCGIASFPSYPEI

Neutrophil elastase = target: T2, Neutrophil elastase (Homo sapiens, UniProt P08246); experiment: Inhibition of human Neutrophil elastase 2
T2 sequence (P08246 whole entry): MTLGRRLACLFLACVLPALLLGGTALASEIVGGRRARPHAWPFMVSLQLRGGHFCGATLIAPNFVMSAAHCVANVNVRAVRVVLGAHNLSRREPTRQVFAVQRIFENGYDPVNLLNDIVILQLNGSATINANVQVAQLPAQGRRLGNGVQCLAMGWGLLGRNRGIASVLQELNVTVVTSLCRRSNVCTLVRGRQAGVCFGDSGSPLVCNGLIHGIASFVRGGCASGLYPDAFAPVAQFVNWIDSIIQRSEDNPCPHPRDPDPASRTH

Hepatitis C virus [5] = experiment: Antiviral activity against Hepatitis C virus genotype 2a infected in […] cell by cell-based HCV replicon assay in presence of 10% fetal bovine serum; type: functional, organism-based, Hepacivirus hominis
Cathepsin B = Cathepsin B (Homo sapiens, UniProt P07858); experiment: Inhibition of human Cathepsin B
Cathepsin L2 = target: T3, Cathepsin L2 (Homo sapiens, UniProt O60911); experiment: Inhibition of human Cathepsin V
T3 sequence (O60911 whole entry): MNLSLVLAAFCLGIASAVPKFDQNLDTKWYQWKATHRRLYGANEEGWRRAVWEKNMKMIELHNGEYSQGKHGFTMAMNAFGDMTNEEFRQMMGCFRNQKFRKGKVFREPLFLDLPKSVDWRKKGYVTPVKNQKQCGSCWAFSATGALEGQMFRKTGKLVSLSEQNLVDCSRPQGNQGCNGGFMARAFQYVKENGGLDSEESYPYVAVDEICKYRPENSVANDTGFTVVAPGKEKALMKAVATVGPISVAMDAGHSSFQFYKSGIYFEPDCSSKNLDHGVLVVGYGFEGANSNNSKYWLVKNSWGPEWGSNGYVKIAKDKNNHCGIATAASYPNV

Procathepsin L = Procathepsin L (Homo sapiens, UniProt P07711); experiment: Inhibition of human Cathepsin L
Procathepsin L, sequence (P07711 whole entry): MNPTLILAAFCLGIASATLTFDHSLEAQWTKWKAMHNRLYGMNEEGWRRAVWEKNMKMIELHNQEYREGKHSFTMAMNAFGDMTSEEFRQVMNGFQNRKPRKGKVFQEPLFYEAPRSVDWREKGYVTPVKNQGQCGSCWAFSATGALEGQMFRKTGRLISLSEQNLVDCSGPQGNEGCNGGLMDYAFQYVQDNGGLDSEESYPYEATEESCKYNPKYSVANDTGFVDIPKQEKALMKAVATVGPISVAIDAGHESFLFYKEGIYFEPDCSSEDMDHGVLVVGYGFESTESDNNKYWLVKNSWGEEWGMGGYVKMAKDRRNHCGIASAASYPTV

Hepatitis C virus [6] = experiment: Antiviral activity against Hepatitis C virus genotype 1b infected in […] cell by cell-based HCV replicon assay in presence of 50% normal human serum; type: functional, organism-based, Hepacivirus hominis
Procedure, shortened: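 Stable genotype 1b (con1) replicon cell line HB1, assayed in the presence of 50% normal human serum.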

Chymase = target: T4, Chymase (Homo sapiens, UniProt P23946); experiment: Inhibition of human Chymase
T4 sequence (P23946 whole entry): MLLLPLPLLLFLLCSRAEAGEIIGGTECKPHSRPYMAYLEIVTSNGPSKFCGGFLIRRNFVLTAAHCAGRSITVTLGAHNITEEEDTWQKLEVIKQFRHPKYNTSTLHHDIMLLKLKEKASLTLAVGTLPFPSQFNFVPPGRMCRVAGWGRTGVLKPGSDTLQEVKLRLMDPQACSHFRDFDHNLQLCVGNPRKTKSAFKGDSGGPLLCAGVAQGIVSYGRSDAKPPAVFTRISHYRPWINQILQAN

[7] = Inhibition of Hepatitis C virus genotype 2b NS3/4A protease activity; design: species or system Hepatitis C virus subtype 2b; procedure, shortened: as §1
Cathepsin F = target: T5, Cathepsin F (Homo sapiens, UniProt Q9UBX1); experiment: Inhibition of human Cathepsin F
T5 sequence (Q9UBX1 whole entry): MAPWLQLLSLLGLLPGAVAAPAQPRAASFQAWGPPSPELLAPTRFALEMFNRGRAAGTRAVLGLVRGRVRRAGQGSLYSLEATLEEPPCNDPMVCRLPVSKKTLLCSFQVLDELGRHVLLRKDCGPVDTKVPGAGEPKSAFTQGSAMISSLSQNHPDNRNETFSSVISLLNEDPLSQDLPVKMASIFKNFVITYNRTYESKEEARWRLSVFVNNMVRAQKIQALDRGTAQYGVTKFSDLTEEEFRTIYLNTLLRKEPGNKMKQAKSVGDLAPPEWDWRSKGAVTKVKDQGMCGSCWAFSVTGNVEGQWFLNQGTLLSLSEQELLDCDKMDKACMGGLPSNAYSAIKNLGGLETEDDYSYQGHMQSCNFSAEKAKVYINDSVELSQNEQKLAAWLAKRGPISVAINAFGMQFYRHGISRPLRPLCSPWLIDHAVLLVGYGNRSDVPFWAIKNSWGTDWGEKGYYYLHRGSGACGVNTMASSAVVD

[8] = Cytotoxicity against […] cells; type: cell-based; conditions: HB1
[9] = Inhibition of Hepatitis C virus genotype 1a NS3/4A protease activity; design: species or system Hepatitis C virus subtype 1a; procedure, shortened: as §1
[10] = Inhibition of human Chymotrypsin
Serine protease 1 = Serine protease 1 (Homo sapiens, UniProt P07477); experiment: Inhibition of human Trypsin activity
Serine protease 1, sequence (P07477 whole entry): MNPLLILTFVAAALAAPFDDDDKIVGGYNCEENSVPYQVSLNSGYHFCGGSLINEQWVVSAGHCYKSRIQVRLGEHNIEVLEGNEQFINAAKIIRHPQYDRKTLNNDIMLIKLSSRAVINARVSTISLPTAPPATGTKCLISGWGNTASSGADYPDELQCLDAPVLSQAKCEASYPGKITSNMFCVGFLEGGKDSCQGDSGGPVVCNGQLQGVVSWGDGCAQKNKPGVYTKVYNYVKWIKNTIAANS

Chymotrypsin-like elastase family member 1, sequence (Q9UNI1 whole entry): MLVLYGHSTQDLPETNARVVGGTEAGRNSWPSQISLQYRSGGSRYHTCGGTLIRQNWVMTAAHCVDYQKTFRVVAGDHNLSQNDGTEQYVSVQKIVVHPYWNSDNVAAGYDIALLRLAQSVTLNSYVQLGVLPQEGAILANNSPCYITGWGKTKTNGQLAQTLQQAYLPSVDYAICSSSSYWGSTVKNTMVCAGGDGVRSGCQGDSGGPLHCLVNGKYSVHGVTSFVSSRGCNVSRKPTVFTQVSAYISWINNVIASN

Structure (SMILES) | IC50 [1] [µM] | EC50 (Hepatitis C virus [2]) [µM] | Ki (Hepatitis C virus [3]) [µM] | Ki [4] [µM] | IC50 (Cathepsin K) [µM] | IC50 (Cathepsin S) [µM] | IC50 (Neutrophil elastase) [µM] | EC50 (Hepatitis C virus [5]) [µM] | IC50 (Cathepsin B) [µM] | IC50 (Cathepsin L2) [µM] | IC50 (Procathepsin L) [µM] | EC50 (Hepatitis C virus [6]) [µM] | IC50 (Chymase) [µM] | Ki [7] [µM] | IC50 (Cathepsin F) [µM] | EC50 [8] [µM] | Ki [9] [µM] | IC50 [10] [µM] | IC50 (Serine protease 1) [µM]
CC(C)(C)NC(=O)N[C@H](C(=O)N1C[C@H]2[C@@H]([C@H]1C(=O)NC(CC1CCC1)C(=O)C(N)=O)C2(C)C)C(C)(C)C (some centres undefined) [BOCEPREVIR] | > 10 | 0.48 | 0.028 | 0.025 | 0.04 | 0.12 | > 10 | 0.17 | > 3.3 | 0.075 | 0.76 | 1.18 | 0.032 | 0.021 | 1.1 | > 50 | 0.021 | – | –
COc1ccc2c(O[C@@H]3C[C@H]4C(=O)N[C@]5(C(=O)O)C[C@H]5/C=C\CCCCC[C@H](NC(=O)OC5CCCC5)C(=O)N4C3)cc(-c3csc(NC(C)C)n3)nc2c1 [CILUPREVIR] | – | 0.003 | 0.0003 | 0.007 | – | – | – | 0.027 | – | – | – | 0.017 | – | 0.061 | – | 50 | 0.00081 | – | –
CCC[C@H](NC(=O)[C@@H]1[C@H]2CCC[C@H]2CN1C(=O)[C@@H](NC(=O)[C@@H](NC(=O)c1cnccn1)C1CCCCC1)C(C)(C)C)C(=O)C(=O)NC1CC1 [TELAPREVIR] | 0.03 | 1.1 | 0.093 | 0.054 | 0.63 | 0.3 | 8 | 0.39 | 4.4 | 1.35 | 3.5 | 8.6 | 0.026 | 0.042 | > 10 | > 50 | 0.13 | 3 | > 10
